Data published in PMC6648853 (ACS Omega, 2019).
Read-outs that look alike come from different tables or passages of the source. Marks after values point to notes of the source that are not given here. Blank lines part the entries; values can stand above or below the compound they belong to.

Legend:
[1] = system: MDA-MB-231; test: sulfurhodamine B; format: cell-based; conditions: Homo sapiens, MDA-MB-231, 48 h, read-out: GI50 (50% cell growth inhibition)
Method in brief: (§1)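 Cells were kept at 37 °C in 5% CO2 with 10% FBS and penicillin–streptomycin. MDA-MB-231 were grown in DMEM, the others in RPMI 1640. Cells were seeded at 5.0 × 10^3/well and left 24 h before serial dilutions of test compound (1.85–150 μM) for 48 h. Cells were fixed with 10% TCA, stained with 0.4% SRB and washed with 1% acetic acid. Bound dye was dissolved in 10 mM Tris (pH 10.5) and read at 510 nm. Doxorubicin served as positive control.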

[2] = system: NCI-H460; test: MTT assay, NCI-H460; format: cell-based, human; conditions: for GI50: Homo sapiens, NCI-H460, 72 h, read-out: GI50 (50% cell growth inhibition)
Method in brief: (§2)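 Cells were grown in RPMI 1640 with 10% FBS and penicillin–streptomycin at 37 °C in 5% CO2. The P-gp-overexpressing NCI-H460/R line was derived from NCI-H460 by stepwise doxorubicin (5–100 nM, 3 months). Test compound (2.5–50 μM) ran 72 h, then MTT (1 mg/mL) 4 h at 37 °C. Formazan was dissolved in DMSO and read at 540 nm. Viability was relative to untreated cells, giving GI50. At least two independent experiments were run in triplicate. Paclitaxel served as positive control.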

[3] = system: NCI-H460/R; test: MTT assay, NCI-H460/R; format: cell-based; conditions: Homo sapiens, NCI-H460, 72 h, read-out: GI50 (50% cell growth inhibition)
Method in brief: as §2

[4] = system: MCR-5; test: MTT assay, MCR-5 normal lung cells; format: cell-based; conditions: Homo sapiens, MCR5, 72 h, read-out: GI50 (50% cell growth inhibition)
Method in brief: as §2

[5] = system: MCF-7; test: sulfurhodamine B; format: cell-based; conditions: Homo sapiens, MCF7, 48 h, read-out: GI50 (50% cell growth inhibition)
Method in brief: as §1

[6] = system: HCT116; test: sulfurhodamine B; format: cell-based; conditions: Homo sapiens, HCT-116, 48 h, read-out: GI50 (50% cell growth inhibition)
Method in brief: as §1

[7] = system: AGS; conditions: read-out: cytotoxicity class (GI50), gastric; cited from earlier work
[8] = system: HL-60; conditions: read-out: cytotoxicity class (GI50); HL-60, leukemia/lymphoma; cited from earlier work
[9] = system: Molt-3; conditions: read-out: cytotoxicity class (GI50); Molt-3, leukemia/lymphoma; cited from earlier work
[10] = system: MEL-1; conditions: read-out: cytotoxicity class (GI50); MEL-1, leukemia/lymphoma; cited from earlier work
[11] = system: MV-3; conditions: read-out: cytotoxicity class (GI50); cited from earlier work
[12] = system: PaCa-2; conditions: read-out: cytotoxicity class (GI50); cited from earlier work
[13] = system: MCR-5; conditions: read-out: cytotoxicity class (GI50); cited from earlier work

GI50 [1]: > 100 µM
GI50 [2]: > 100 µM
GI50 [3]: > 100 µM
Compound: O=C(/C=C/c1ccc(O)c(O)c1)O[C@H](Cc1ccc(O)c(O)c1)C(=O)O [(1), rosmarinic acid]
GI50 [4]: > 100 µM

GI50 [1]: 0.072 µM
GI50 [5]: 0.16 µM
GI50 [6]: 0.125 µM
Compound: COc1cccc2c1C(=O)c1c(O)c3c(c(O)c1C2=O)C[C@@](O)(C(=O)CO)C[C@@H]3O[C@H]1C[C@H](N)[C@H](O)[C@H](C)O1 [DOX, Doxorubicin]

GI50 [2]: 0.0006 µM
GI50 [3]: 0.117 µM
Compound: CC(=O)O[C@H]1C(=O)[C@@]2(C)[C@H]([C@H](OC(=O)c3ccccc3)[C@]3(O)C[C@H](OC(=O)[C@H](O)[C@@H](NC(=O)c4ccccc4)c4ccccc4)C(C)=C1C3(C)C)[C@]1(OC(C)=O)CO[C@@H]1C[C@@H]2O [PCX, Paclitaxel]
Selectivity index, SI = GI50(MCR-5)/GI50(NCI-H460) ([2]; MCR-5 vs NCI-H460, MTT assay): PCX 872***
GI50 [4]: 0.523 µM

Compound: CC(C)C1=C(O)C(=O)C2=C(CC[C@H]3C(C)(C)CCC[C@]23C)C1=O [R1 = H, R2 = H, R3 = OH, royleanone]
GI50 [7]: > 30 µM
GI50 [8]: > 30 µM
GI50 [9]: 10 to 30 µM
GI50 [10]: > 30 µM
GI50 [11]: > 30 µM
GI50 [12]: > 30 µM
GI50 [13]: 10 to 30 µM
